Test results reported in ChEMBL document CHEMBL1629690, “Development of hexadecyloxypropyl tenofovir (CMX157) for treatment of infection caused by wild-type and nucleoside/nucleotide-resistant HIV” (Antimicrob Agents Chemother, 2010).

System: Human immunodeficiency virus 1
Test: Antiviral activity against HIV1 isolate 194 harboring reverse transcriptase M41L/T215Y/M184V mutant gene by phenosense assay
Type: functional, organism-based
Settings: Human immunodeficiency virus 1, isolate 194
Procedure, shortened: (§1)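 Recombinant-virus PhenoSense HIV assay run on a panel of 30 NRTI-resistant HIV-1 mutants and two wild-type viruses. Each virus is tested across increasing drug concentrations to give an inhibition curve and EC50. Fold change is the test recombinant EC50 divided by the EC50 of the drug-sensitive wild-type reference virus.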

Structure (SMILES) | EC50
O=c1[nH]cnc2c1ncn2[C@H]1CC[C@@H](CO)O1 [DIDANOSINE] | 10 µM
Nc1nc(NC2CC2)c2ncn([C@H]3C=C[C@@H](CO)C3)c2n1 [ABACAVIR] | 9.6 µM

System: Human immunodeficiency virus 1
Test: Antiviral activity against HIV1 isolate 070 harboring reverse transcriptase 65R/S68G mutant gene by phenosense assay
Type: functional, organism-based
Settings: Human immunodeficiency virus 1, isolate 070
Procedure, shortened: as §1

Structure (SMILES) | EC50
O=c1[nH]cnc2c1ncn2[C@H]1CC[C@@H](CO)O1 [DIDANOSINE] | 9.2 µM
Nc1nc(NC2CC2)c2ncn([C@H]3C=C[C@@H](CO)C3)c2n1 [ABACAVIR] | 5.7 µM

System: Human immunodeficiency virus 1
Test: Antiviral activity against HIV1 isolate 206 harboring reverse transcriptase D67N/K70R mutant gene by phenosense assay
Type: functional, organism-based
Settings: Human immunodeficiency virus 1, isolate 206
Procedure, shortened: (§2)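 PhenoSense HIV recombinant virus assay: patient-derived HIV-1 with major NRTI resistance mutations tested against increasing drug concentrations to give inhibition curves. EC50 is the concentration giving 50% inhibition. Fold change is the test recombinant EC50 divided by the EC50 of a drug-sensitive wild-type reference virus. Panel of 30 NRTI-resistant isolates plus two wild-type viruses.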

Structure (SMILES) | EC50
O=c1[nH]cnc2c1ncn2[C@H]1CC[C@@H](CO)O1 [DIDANOSINE] | 6.6 µM
Nc1nc(NC2CC2)c2ncn([C@H]3C=C[C@@H](CO)C3)c2n1 [ABACAVIR] | 2.5 µM

System: Human immunodeficiency virus 1
Test: Antiviral activity against HIV1 isolate 174 harboring reverse transcriptase M184V mutant gene obtained as site-directed mutant of NL4-3 by phenosense assay relative to wild type
Type: functional
Settings: not given
Procedure, shortened: as §1

Structure (SMILES) | fold change (FC)
O=c1[nH]cnc2c1ncn2[C@H]1CC[C@@H](CO)O1 [DIDANOSINE] | 1.2
Nc1nc(NC2CC2)c2ncn([C@H]3C=C[C@@H](CO)C3)c2n1 [ABACAVIR] | 2.6

System: Human immunodeficiency virus 1
Test: Antiviral activity against HIV1 isolate 153 harboring reverse transcriptase L74V mutant gene by phenosense assay relative to wild type
Type: functional
Settings: not given
Procedure, shortened: as §1

Structure (SMILES) | fold change (FC)
O=c1[nH]cnc2c1ncn2[C@H]1CC[C@@H](CO)O1 [DIDANOSINE] | 1.6
Nc1nc(NC2CC2)c2ncn([C@H]3C=C[C@@H](CO)C3)c2n1 [ABACAVIR] | 1.9

System: Human immunodeficiency virus 1
Test: Antiviral activity against HIV1 isolate 215 harboring reverse transcriptase D67N/K70E mutant gene by phenosense assay relative to wild type
Type: functional
Settings: not given
Procedure, shortened: as §2

Structure (SMILES) | fold change (FC)
O=c1[nH]cnc2c1ncn2[C@H]1CC[C@@H](CO)O1 [DIDANOSINE] | 1.4
Nc1nc(NC2CC2)c2ncn([C@H]3C=C[C@@H](CO)C3)c2n1 [ABACAVIR] | 1.4

System: Human immunodeficiency virus 1
Test: Antiviral activity against HIV1 isolate 067 harboring reverse transcriptase A62V/D67G/T69SVG/V75I/T215I mutant gene by phenosense assay relative to wild type
Type: functional
Settings: not given
Procedure, shortened: as §1

Structure (SMILES) | fold change (FC)
O=c1[nH]cnc2c1ncn2[C@H]1CC[C@@H](CO)O1 [DIDANOSINE] | 4
Nc1nc(NC2CC2)c2ncn([C@H]3C=C[C@@H](CO)C3)c2n1 [ABACAVIR] | 18

System: Human immunodeficiency virus 1
Test: Antiviral activity against HIV1 isolate 192 harboring reverse transcriptase M41L/T215Y mutant gene by phenosense assay
Type: functional, organism-based
Settings: Human immunodeficiency virus 1, isolate 192
Procedure, shortened: as §1

Structure (SMILES) | EC50
O=c1[nH]cnc2c1ncn2[C@H]1CC[C@@H](CO)O1 [DIDANOSINE] | 6.3 µM
Nc1nc(NC2CC2)c2ncn([C@H]3C=C[C@@H](CO)C3)c2n1 [ABACAVIR] | 3.4 µM

System: Human immunodeficiency virus 1
Test: Antiviral activity against HIV1 isolate 200 harboring reverse transcriptase M41L/L210W/T215Y mutant gene by phenosense assay relative to wild type
Type: functional
Settings: not given
Procedure, shortened: as §1

Structure (SMILES) | fold change (FC)
O=c1[nH]cnc2c1ncn2[C@H]1CC[C@@H](CO)O1 [DIDANOSINE] | 1.4
Nc1nc(NC2CC2)c2ncn([C@H]3C=C[C@@H](CO)C3)c2n1 [ABACAVIR] | 2.8

System: Human immunodeficiency virus 1
Test: Antiviral activity against HIV1 isolate 160 harboring reverse transcriptase S68G/V75(I/T)/F77L/Y115F/F116Y /Q151M mutant gene by phenosense assay relative to wild type
Type: functional
Settings: not given
Procedure, shortened: as §1

Structure (SMILES) | fold change (FC)
O=c1[nH]cnc2c1ncn2[C@H]1CC[C@@H](CO)O1 [DIDANOSINE] | 12
Nc1nc(NC2CC2)c2ncn([C@H]3C=C[C@@H](CO)C3)c2n1 [ABACAVIR] | 19

System: Human immunodeficiency virus 1
Test: Antiviral activity against HIV1 isolate 061 harboring reverse transcriptase M41L/D67N/K70R/M184V/L210W/T215Y/K219E mutant gene by phenosense assay
Type: functional, organism-based
Settings: Human immunodeficiency virus 1, isolate 061
Procedure, shortened: as §1

Structure (SMILES) | EC50
O=c1[nH]cnc2c1ncn2[C@H]1CC[C@@H](CO)O1 [DIDANOSINE] | 12 µM
Nc1nc(NC2CC2)c2ncn([C@H]3C=C[C@@H](CO)C3)c2n1 [ABACAVIR] | 22 µM

System: Human immunodeficiency virus 1
Test: Antiviral activity against HIV1 isolate 160 harboring reverse transcriptase S68G/V75(I/T)/F77L/Y115F/F116Y /Q151M mutant gene by phenosense assay
Type: functional, organism-based
Settings: Human immunodeficiency virus 1, isolate 160
Procedure, shortened: as §1

Structure (SMILES) | EC50
O=c1[nH]cnc2c1ncn2[C@H]1CC[C@@H](CO)O1 [DIDANOSINE] | 63 µM
Nc1nc(NC2CC2)c2ncn([C@H]3C=C[C@@H](CO)C3)c2n1 [ABACAVIR] | 34 µM

System: Human immunodeficiency virus 1
Test: Antiviral activity against HIV1 isolate 166 harboring reverse transcriptase L74V mutant gene obtained as site-directed mutant of NL4-3 by phenosense assay
Type: functional, organism-based
Settings: Human immunodeficiency virus 1, isolate 166
Procedure, shortened: as §1

Structure (SMILES) | EC50
O=c1[nH]cnc2c1ncn2[C@H]1CC[C@@H](CO)O1 [DIDANOSINE] | 8.1 µM
Nc1nc(NC2CC2)c2ncn([C@H]3C=C[C@@H](CO)C3)c2n1 [ABACAVIR] | 3.3 µM

System: Human immunodeficiency virus 1
Test: Antiviral activity against HIV1 isolate 157 harboring reverse transcriptase L74V/M184V mutant gene by phenosense assay relative to wild type
Type: functional
Settings: not given
Procedure, shortened: as §1

Structure (SMILES) | fold change (FC)
O=c1[nH]cnc2c1ncn2[C@H]1CC[C@@H](CO)O1 [DIDANOSINE] | 2
Nc1nc(NC2CC2)c2ncn([C@H]3C=C[C@@H](CO)C3)c2n1 [ABACAVIR] | 5.2

System: Human immunodeficiency virus 1
Test: Antiviral activity against HIV1 isolate 060 harboring reverse transcriptase M41L/D67N/K70R/L210W/T215Y/K219E mutant gene by phenosense assay relative to wild type
Type: functional
Settings: not given
Procedure, shortened: as §1

Structure (SMILES) | fold change (FC)
O=c1[nH]cnc2c1ncn2[C@H]1CC[C@@H](CO)O1 [DIDANOSINE] | 1.5
Nc1nc(NC2CC2)c2ncn([C@H]3C=C[C@@H](CO)C3)c2n1 [ABACAVIR] | 4.7

System: Human immunodeficiency virus 1
Test: Antiviral activity against HIV1 isolate 220 harboring reverse transcriptase K70E/M184V mutant gene by phenosense assay
Type: functional, organism-based
Settings: Human immunodeficiency virus 1, isolate 220
Procedure, shortened: as §2

Structure (SMILES) | EC50
O=c1[nH]cnc2c1ncn2[C@H]1CC[C@@H](CO)O1 [DIDANOSINE] | 9.9 µM
Nc1nc(NC2CC2)c2ncn([C@H]3C=C[C@@H](CO)C3)c2n1 [ABACAVIR] | 10 µM

System: Human immunodeficiency virus 1
Test: Antiviral activity against HIV1 isolate 188 harboring reverse transcriptase T215Y/M184V mutant gene by phenosense assay relative to wild type
Type: functional
Settings: not given
Procedure, shortened: as §1

Structure (SMILES) | fold change (FC)
O=c1[nH]cnc2c1ncn2[C@H]1CC[C@@H](CO)O1 [DIDANOSINE] | 1.4
Nc1nc(NC2CC2)c2ncn([C@H]3C=C[C@@H](CO)C3)c2n1 [ABACAVIR] | 4.3

System: Human immunodeficiency virus 1
Test: Antiviral activity against HIV1 isolate 174 harboring reverse transcriptase M184V mutant gene obtained as site-directed mutant of NL4-3 by phenosense assay
Type: functional, organism-based
Settings: Human immunodeficiency virus 1, isolate 174
Procedure, shortened: as §1

Structure (SMILES) | EC50
O=c1[nH]cnc2c1ncn2[C@H]1CC[C@@H](CO)O1 [DIDANOSINE] | 6.8 µM
Nc1nc(NC2CC2)c2ncn([C@H]3C=C[C@@H](CO)C3)c2n1 [ABACAVIR] | 4.7 µM

System: Human immunodeficiency virus 1
Test: Antiviral activity against HIV1 isolate 185 harboring reverse transcriptase T215Y mutant gene by phenosense assay
Type: functional, organism-based
Settings: Human immunodeficiency virus 1, isolate 185
Procedure, shortened: as §1

Structure (SMILES) | EC50
O=c1[nH]cnc2c1ncn2[C@H]1CC[C@@H](CO)O1 [DIDANOSINE] | 6.3 µM
Nc1nc(NC2CC2)c2ncn([C@H]3C=C[C@@H](CO)C3)c2n1 [ABACAVIR] | 3.7 µM

System: Human immunodeficiency virus 1
Test: Antiviral activity against HIV1 isolate 066 harboring reverse transcriptase 184V mutant gene by phenosense assay
Type: functional, organism-based
Settings: Human immunodeficiency virus 1, isolate 066
Procedure, shortened: as §1

Structure (SMILES) | EC50
O=c1[nH]cnc2c1ncn2[C@H]1CC[C@@H](CO)O1 [DIDANOSINE] | 7.6 µM
Nc1nc(NC2CC2)c2ncn([C@H]3C=C[C@@H](CO)C3)c2n1 [ABACAVIR] | 4.8 µM

System: Human immunodeficiency virus 1
Test: Antiviral activity against HIV1 isolate 058 harboring reverse transcriptase M41L/D67N/K70R/L210W/T215F/K219Q mutant gene by phenosense assay relative to wild type
Type: functional
Settings: not given
Procedure, shortened: as §1

Structure (SMILES) | fold change (FC)
O=c1[nH]cnc2c1ncn2[C@H]1CC[C@@H](CO)O1 [DIDANOSINE] | 1.6
Nc1nc(NC2CC2)c2ncn([C@H]3C=C[C@@H](CO)C3)c2n1 [ABACAVIR] | 4.4

System: Human immunodeficiency virus 1
Test: Antiviral activity against HIV1 isolate 204 harboring reverse transcriptase M41L/L210W/T215Y/M184V mutant gene by phenosense assay
Type: functional, organism-based
Settings: Human immunodeficiency virus 1, isolate 204
Procedure, shortened: as §2

Structure (SMILES) | EC50
O=c1[nH]cnc2c1ncn2[C@H]1CC[C@@H](CO)O1 [DIDANOSINE] | 8.6 µM
Nc1nc(NC2CC2)c2ncn([C@H]3C=C[C@@H](CO)C3)c2n1 [ABACAVIR] | 8.9 µM

System: Human immunodeficiency virus 1
Test: Antiviral activity against HIV1 isolate 058 harboring reverse transcriptase M41L/D67N/K70R/L210W/T215F/K219Q mutant gene by phenosense assay
Type: functional, organism-based
Settings: Human immunodeficiency virus 1, isolate 058
Procedure, shortened: as §1

Structure (SMILES) | EC50
O=c1[nH]cnc2c1ncn2[C@H]1CC[C@@H](CO)O1 [DIDANOSINE] | 8.8 µM
Nc1nc(NC2CC2)c2ncn([C@H]3C=C[C@@H](CO)C3)c2n1 [ABACAVIR] | 7.9 µM

System: Human immunodeficiency virus 1
Test: Antiviral activity against HIV1 isolate 061 harboring reverse transcriptase M41L/D67N/K70R/M184V/L210W/T215Y/K219E mutant gene by phenosense assay relative to wild type
Type: functional
Settings: not given
Procedure, shortened: as §1

Structure (SMILES) | fold change (FC)
O=c1[nH]cnc2c1ncn2[C@H]1CC[C@@H](CO)O1 [DIDANOSINE] | 2.1
Nc1nc(NC2CC2)c2ncn([C@H]3C=C[C@@H](CO)C3)c2n1 [ABACAVIR] | 9.1

System: Human immunodeficiency virus 1
Test: Antiviral activity against HIV1 isolate 185 harboring reverse transcriptase T215Y mutant gene by phenosense assay relative to wild type
Type: functional
Settings: not given
Procedure, shortened: as §1

Structure (SMILES) | fold change (FC)
O=c1[nH]cnc2c1ncn2[C@H]1CC[C@@H](CO)O1 [DIDANOSINE] | 1.1
Nc1nc(NC2CC2)c2ncn([C@H]3C=C[C@@H](CO)C3)c2n1 [ABACAVIR] | 2.1

System: Human immunodeficiency virus 1
Test: Antiviral activity against HIV1 isolate 166 harboring reverse transcriptase L74V mutant gene obtained as site-directed mutant of NL4-3 by phenosense assay relative to wild type
Type: functional
Settings: not given
Procedure, shortened: as §1

Structure (SMILES) | fold change (FC)
O=c1[nH]cnc2c1ncn2[C@H]1CC[C@@H](CO)O1 [DIDANOSINE] | 1.5
Nc1nc(NC2CC2)c2ncn([C@H]3C=C[C@@H](CO)C3)c2n1 [ABACAVIR] | 1.9

System: Human immunodeficiency virus 1
Test: Antiviral activity against HIV1 isolate 056 expressing wild type reverse transcriptase gene by phenosense assay
Type: functional, organism-based
Settings: Human immunodeficiency virus 1, isolate 056
Procedure, shortened: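 In the PhenoSense recombinant virus assay, virus was tested against increasing drug concentrations. EC50 came from the inhibition curve and was compared with a drug-sensitive reference virus.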

Structure (SMILES) | EC50
O=c1[nH]cnc2c1ncn2[C@H]1CC[C@@H](CO)O1 [DIDANOSINE] | 5.5 µM
Nc1nc(NC2CC2)c2ncn([C@H]3C=C[C@@H](CO)C3)c2n1 [ABACAVIR] | 1.5 µM
